pIC50: −log10 of the molar value.
Experiments:
[1] = Inhibition of Saccharomyces cerevisiae alpha-glucosidase using p-nitrophenyl-alpha-D-glucopyranoside substrate incubated for 30 mins
How it was run: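 Sample solution received 3 mM p-nitrophenyl-α-D-glucopyranoside and 0.2 U/mL α-glucosidase (stock levels) in 0.01 M phosphate buffer pH 7.0, incubated at 37 °C for 30 min. Stopped with 0.1 M Na2CO3; p-nitrophenol release read at 401 nm. IC50 is the concentration giving 50% inhibition of enzyme activity; acarbose as positive control.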

[2] = test system: HeLa; experiment: Cytotoxicity against human HeLa cells assessed as reduction in cell viability incubated for 72 hrs by WST-8 dye based assay; type: functional
How it was run: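 HeLa cells kept in DMEM with 10% FBS, 0.1% NaHCO3 and 1% antibiotic-antimycotic. Cells seeded at 2 × 10^3/well and grown 24 h at 37 °C in humidified 5% CO2. Washed with PBS, then exposed to serially diluted samples in DMEM for 72 h. Washed twice, given DMEM with 10% WST-8 for 3 h, A450 read; viability from mean of three wells; IC50.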

[3] = test system: Saccharomyces cerevisiae; experiment: Potency index, ratio of IC50 for Acarbose to IC50 for test compound for inhibition of Saccharomyces cerevisiae alpha-glucosidase using p-nitrophenyl-alpha-D-glucopyranoside substrate incubated for 30 mins

pIC50 [1] | Ratio IC50 [3] | Compound | pIC50 [2]
3.71 | – | C=C1[C@@H](OC(C)=O)CC[C@@]2(C)C[C@H](OC(C)=O)C3=C(C)C[C@H](OC(=O)C(C)C(C)O)[C@@H]([C@@H](OC(C)=O)[C@H]12)C3(C)C (some centres undefined) | < 5.00
< 3.60 | – | CCCCCCCCC/C=C\CC/C=C/[C@@H](O)[C@H](CO[C@@H]1O[C@H](CO)[C@@H](O)[C@H](O)[C@H]1O)NC(=O)[C@H](O)CCCCCCCCCCCCC | < 5.00
4.01 | – | CO[C@H]1O[C@H]2[C@@H]3[C@@H]1[C@@H](O)C[C@H](O)[C@@]3(C)[C@@H](O)[C@H](OC(C)=O)C1=C(C)[C@@H](OC(C)=O)C[C@]2(O)C1(C)C | < 5.00
3.67 | – | C[C@H]1O[C@H](O[C@H]2[C@H](O)[C@@H](O)[C@@H](O[C@H]3[C@H](O)[C@@H](O)C(O)O[C@@H]3CO)O[C@@H]2CO)[C@H](O)[C@@H](O)[C@@H]1N[C@H]1C=C(CO)[C@@H](O)[C@H](O)[C@H]1O (some centres undefined) [ACARBOSE] | –
3.85 | – | C/C=C(\C)C(=O)N[C@@H](c1ccccc1)[C@@H](O)C(=O)O[C@H]1C[C@@]2(O)[C@@H](OC(=O)c3ccccc3)[C@@H]3[C@]4(OC(C)=O)CO[C@@H]4C[C@H](O[C@@H]4OC[C@@H](O)[C@H](O)[C@H]4O)[C@@]3(C)C(=O)C(=O)C(=C1C)C2(C)C | –
4.08 | – | CC(=O)O[C@@]12CO[C@@H]1C[C@H](O[C@@H]1OC[C@@H](O)[C@H](O)[C@H]1O)[C@@]1(C)C(=O)C(=O)C3=C(C)CC[C@@]3(C(C)(C)OC(=O)c3ccccc3)[C@@H](O)[C@H]21 | 5.31
< 3.60 | – | CC(=O)O[C@@]12CO[C@@H]1C[C@H](O)[C@@]1(C)C(=O)[C@H](O)C3=C(C)C(=O)C[C@@](O)([C@@H](OC(=O)c4ccccc4)[C@H]21)C3(C)C | < 5.00
4.03 | – | CCCCCC(=O)N[C@@H](c1ccccc1)[C@@H](O)C(=O)O[C@H]1C[C@@]2(O)[C@@H](OC(=O)c3ccccc3)[C@@H]3[C@]4(OC(C)=O)CO[C@@H]4C[C@H](O[C@@H]4OC[C@@H](O)[C@H](O)[C@H]4O)[C@@]3(C)C(=O)[C@H](OC(C)=O)C(=C1C)C2(C)C | 8.82
< 3.60 | – | C=C1[C@@H](O)C[C@H](OC(C)=O)[C@@]2(C)[C@@H](OC(C)=O)[C@H](OC(C)=O)C3=C(C)C(=O)C[C@@H]([C@@H](O)[C@H]12)C3(C)C | < 5.00
4.42 | – | C=C1[C@@H](OC(=O)/C=C/c2ccccc2)C[C@H](OC(C)=O)[C@]2(C)[C@@H]1C[C@@H]1C[C@H](OC(C)=O)C(C)=C([C@@H](OC(C)=O)[C@@H]2OC(C)=O)C1(C)C | 5.24
5.44 | 60 | C=C1[C@@H](OC(C)=O)CC[C@@]2(C)C[C@H](OC)C3=C(C)C[C@H](OC(=O)C(C)C(C)O)[C@@H]([C@@H](OC(C)=O)[C@H]12)C3(C)C (some centres undefined) | –
3.95 | – | C=C1[C@@H](OC(=O)/C=C/c2ccccc2)C[C@H](OC(C)=O)[C@@]2(C)[C@@H](OC(C)=O)[C@H](OC(C)=O)C3=C(C)C(=O)C[C@@H]([C@@H](OC(C)=O)[C@H]12)C3(C)C | –
4.37 | – | CC(=O)O[C@H]1C(=O)[C@]2(C)[C@H](O)C[C@H]3OC[C@@]3(OC(C)=O)[C@H]2[C@H](OC(=O)c2ccccc2)[C@]2(O)C[C@H](OC(=O)[C@H](O)[C@@H](NC(=O)c3ccccc3)c3ccccc3)C(C)=C1C2(C)C | –
4.05 | – | C=C1[C@H]2C[C@]34CC=C(C)C3[C@@H](OC4(C)C)[C@H](OC(C)=O)[C@]2(C)[C@@H](OC(C)=O)C[C@@H]1O (some centres undefined) | < 5.00
4.06 | – | CC1(C)CC[C@]2(C(=O)O)CC[C@]3(C)C(=CC[C@@H]4[C@@]5(C)CC[C@H](O)C(C)(C)[C@@H]5CC[C@]43C)[C@@H]2C1 [OLEANOLIC_ACID] | –
< 3.60 | – | CC=C(C)C(=O)N[C@@H](c1ccccc1)[C@@H](O)C(=O)O[C@H]1C[C@@]2(O)[C@@H](OC(=O)c3ccccc3)[C@@H]3[C@]4(OC(C)=O)CO[C@@H]4C[C@H](O[C@@H]4OC[C@@H](O)[C@H](O)[C@H]4O)[C@@]3(C)C(=O)[C@H](OC(C)=O)C(=C1C)C2(C)C | 6.85
4.50 | – | C=C1[C@@H](OC(C)=O)CC[C@@]2(C)C[C@H](OC)C3=C(C)C[C@H](OC(C)=O)[C@@H]([C@@H](OC(C)=O)[C@H]12)C3(C)C | –
3.76 | – | COc1cc(C[C@@H]2COC(=O)[C@H]2Cc2ccc(O)c(OC)c2)ccc1O | < 5.00
4.82 | – | C=C1[C@@H](OC(=O)/C=C/c2ccccc2)C[C@H](OC(C)=O)[C@]2(C)[C@@H]1C[C@@H]1C[C@H](O)C(C)=C([C@@H](OC(C)=O)[C@@H]2OC(C)=O)C1(C)C [TAXEZOPIDINE H] | < 5.00
3.95 | – | C=C1[C@@H](O)CC[C@@]2(C)C[C@H](OC)C3=C(C)C[C@H](OC(=O)C(C)C(C)O)[C@@H]([C@@H](OC(C)=O)[C@H]12)C3(C)C (some centres undefined) | –
4.33 | – | COc1cc(C[C@H]2COC(=O)[C@@H]2Cc2ccc(O)c(OC)c2)ccc1O [MATAIRESINOL] | –
< 3.60 | – | C=C1[C@@H](O)C[C@H](OC(C)=O)[C@@]2(C)[C@@H](OC(C)=O)[C@H](OC(C)=O)C3=C(C)C(=O)C[C@@H]([C@@H](OC(C)=O)[C@H]12)C3(C)C | < 5.00
< 3.60 | – | CC(=O)O[C@H]1C(=O)[C@@]2(C)[C@H]([C@H](OC(=O)c3ccccc3)[C@]3(O)C[C@H](OC(=O)[C@H](O)[C@@H](NC(=O)c4ccccc4)c4ccccc4)C(C)=C1C3(C)C)[C@]1(OC(C)=O)CO[C@@H]1C[C@@H]2O [PACLITAXEL] | –

Compound | pIC50 [1] | Ratio IC50 [3] | pIC50 [2]
C=C1[C@@H]2[C@H](OC(C)=O)[C@@H]3CC(=O)[C@@]4(C)OC[C@@]3(C)[C@@]4(O)[C@@H](OC(C)=O)[C@H](OC(C)=O)[C@]2(COC(=O)c2ccccc2)[C@@H](OC(C)=O)C[C@@H]1O | < 3.60 | – | < 5.00
COc1cc([C@H]2c3cc(O)c(OC)cc3C[C@H]3C(=O)OC[C@H]23)ccc1O [ALPHA-CONIDENDRIN] | 3.71 | – | < 5.00
CC(=O)O[C@@]12CO[C@@H]1C[C@@H](O)[C@@]1(C)C(=O)[C@H](O)C3=C(C)[C@@H](OC(=O)[C@H](O)[C@@H](NC(=O)c4ccccc4)c4ccccc4)C[C@@](O)([C@@H](OC(=O)c4ccccc4)[C@H]21)C3(C)C | 4.31 | – | 10.07
CC(=O)O[C@@]12CO[C@@H]1C[C@H](O)[C@@]1(C)C(=O)[C@H](O)C3=C(C)[C@@H](OC(=O)[C@H](O)[C@@H](NC(=O)c4ccccc4)c4ccccc4)C[C@@](O)([C@@H](OC(=O)c4ccccc4)[C@H]21)C3(C)C | < 3.60 | – | 9.12
CCCCCC(=O)N[C@@H](c1ccccc1)[C@@H](O)C(=O)O[C@H]1C[C@@]2(O)[C@@H](OC(=O)c3ccccc3)[C@@H]3[C@]4(OC(C)=O)CO[C@@H]4C[C@H](O[C@@H]4OC[C@@H](O)[C@H](O)[C@H]4O)[C@@]3(C)C(=O)[C@H](O)C(=C1C)C2(C)C | 4.06 | – | 7.30
CC(C)CC[C@@H](O)[C@](C)(O)[C@H]1CC[C@@]2(O)C3=CC(=O)[C@@H]4C[C@@H](O)[C@@H](O)C[C@]4(C)[C@H]3CC[C@]12C [PONASTERONE A] | 3.94 | – | < 5.00

Reference: ChEMBL document CHEMBL4184136, “α-Glucosidase Inhibitory and Cytotoxic Taxane Diterpenoids from the Stem Bark of Taxus wallichiana” (J Nat Prod, 2017)
